Substitutions are numbered along the chain they refer to.
What was measured:
mTRPV3 H426A = target: T1, mTRPV3 H426A (Mus musculus, UniProt Q8K424, H426A); assay: whole-cell patch-clamp of mTRPV3 H426A mutant in HEK293 cells; format: cell-based; details: compound 100 µmol/L; carvacrol 300 μmol/L
T1 sequence (Q8K424 1-791 H426A): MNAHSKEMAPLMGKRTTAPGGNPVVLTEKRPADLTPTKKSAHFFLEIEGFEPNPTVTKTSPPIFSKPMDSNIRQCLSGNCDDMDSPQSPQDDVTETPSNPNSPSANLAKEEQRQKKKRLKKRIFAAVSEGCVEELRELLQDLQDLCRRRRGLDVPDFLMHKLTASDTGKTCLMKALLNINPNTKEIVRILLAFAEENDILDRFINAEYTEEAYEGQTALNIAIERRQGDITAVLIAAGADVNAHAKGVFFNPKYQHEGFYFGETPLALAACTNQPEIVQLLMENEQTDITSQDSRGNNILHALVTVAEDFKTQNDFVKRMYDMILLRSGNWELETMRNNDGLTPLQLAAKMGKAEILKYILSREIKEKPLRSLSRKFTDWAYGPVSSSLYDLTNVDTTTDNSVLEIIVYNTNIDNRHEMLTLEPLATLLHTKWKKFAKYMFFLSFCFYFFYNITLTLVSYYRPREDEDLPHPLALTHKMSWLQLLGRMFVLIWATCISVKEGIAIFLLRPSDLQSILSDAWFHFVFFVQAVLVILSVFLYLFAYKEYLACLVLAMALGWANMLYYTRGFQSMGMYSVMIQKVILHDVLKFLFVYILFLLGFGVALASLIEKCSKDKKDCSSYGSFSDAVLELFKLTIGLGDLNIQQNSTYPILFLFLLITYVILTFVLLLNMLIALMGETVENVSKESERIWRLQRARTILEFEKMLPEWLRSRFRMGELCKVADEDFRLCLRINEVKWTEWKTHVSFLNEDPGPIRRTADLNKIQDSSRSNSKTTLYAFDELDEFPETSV
How it was run: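 The sequence-confirmed site-directed mTRPV3 mutant was transiently expressed in HEK293 cells, and EGFP-positive cells were recorded whole-cell 18 h post-transfection. Cells were held at 0 mV with 500-ms ramps from −100 to +100 mV every 2 s, at 22–24 °C. Compounds were diluted in perfusion solution.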

mTRPV3 F666A = target: T2, mTRPV3 F666A (Mus musculus, UniProt Q8K424, F666A); assay: whole-cell patch-clamp of mTRPV3 F666A mutant in HEK293 cells; format: cell-based; details: compound 50 μmol/L; 2-APB; compared with WT mTRPV3
T2 sequence (Q8K424 1-791 F666A): T1 sequence (Q8K424 1-791 H426A) with A426H, F666A
How it was run: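 Mouse Trpv3 point mutants were made by site-directed mutagenesis, sequence-verified, and transiently expressed in HEK293 cells alongside wild-type mTRPV3. Whole-cell ramp recordings (−100 to +100 mV, 500 ms, holding 0 mV) were made at 22–24 °C. Currents were activated by 2-APB, and inhibition by 50 μmol/L test compound in the presence of 2-APB was compared with wild type; n = 3–8.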

hTRPV3 = target: T3, hTRPV3 (Homo sapiens, UniProt Q8NET8); assay: inside-out single-channel recordings of HEK293 cells overexpressing hTRPV3; format: biochemical; details: for channel open probability: compound 100 μmol/L in the presence of carvacrol 300 μmol/L, from 26.9 ± 5.5%, +80 mV, n = 4; for effect on ion permeation or single-channel conductance: single-channel level
T3 sequence (Q8NET8 1-790): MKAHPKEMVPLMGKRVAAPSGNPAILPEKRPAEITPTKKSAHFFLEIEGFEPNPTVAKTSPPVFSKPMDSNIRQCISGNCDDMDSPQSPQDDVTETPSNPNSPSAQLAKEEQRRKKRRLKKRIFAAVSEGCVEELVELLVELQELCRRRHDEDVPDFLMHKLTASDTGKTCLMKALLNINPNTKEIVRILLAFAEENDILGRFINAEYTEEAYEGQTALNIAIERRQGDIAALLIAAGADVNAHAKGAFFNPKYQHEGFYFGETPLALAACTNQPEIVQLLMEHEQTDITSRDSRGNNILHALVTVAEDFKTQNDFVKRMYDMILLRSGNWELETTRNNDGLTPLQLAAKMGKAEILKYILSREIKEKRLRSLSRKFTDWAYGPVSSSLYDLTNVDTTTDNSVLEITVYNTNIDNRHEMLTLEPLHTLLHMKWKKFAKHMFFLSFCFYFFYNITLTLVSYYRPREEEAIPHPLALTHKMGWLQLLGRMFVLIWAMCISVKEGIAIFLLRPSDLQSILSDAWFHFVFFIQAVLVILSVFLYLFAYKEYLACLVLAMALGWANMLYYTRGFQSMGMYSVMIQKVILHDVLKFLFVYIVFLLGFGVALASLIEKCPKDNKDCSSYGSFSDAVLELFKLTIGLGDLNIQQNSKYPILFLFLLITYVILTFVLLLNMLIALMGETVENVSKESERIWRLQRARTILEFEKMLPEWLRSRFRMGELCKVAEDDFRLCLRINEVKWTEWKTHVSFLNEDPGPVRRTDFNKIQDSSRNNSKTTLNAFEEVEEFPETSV
How it was run: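 Inside-out patches from EGFP-identified HEK293 cells, 18 h after hTRPV3 transfection, used 6–10 MΩ pipettes. Patches were held at 0 mV, then stepped to +80 mV. Currents were sampled at 10 kHz, filtered at 2.9 kHz, at 22–24 °C. All-points histograms were Gaussian-fitted for conductance and mean open probability; n = 4.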

Compound	inhibition of carvacrol-mediated H426A mutant currents (mTRPV3 H426A)	effect of mutation on compound-induced inhibition of mTRPV3 currents (mTRPV3 F666A)	channel open probability (hTRPV3)	effect on ion permeation or single-channel conductance (hTRPV3)
O=C(/C=C/c1ccc(O)c(O)c1)O[C@@H]1C[C@](O)(C(=O)O)C[C@@H](OC(=O)/C=C/c2ccc(O)c(O)c2)[C@H]1O [IAA, isochlorogenic acid A]	markedly inhibited	markedly reduced	3.7 ± 1.2%	no effect
O=C(/C=C/c1ccc(O)c(O)c1)O[C@@H]1[C@H](O)C[C@@](O)(C(=O)O)C[C@H]1OC(=O)/C=C/c1ccc(O)c(O)c1 [IAB, isochlorogenic acid B]	markedly inhibited	markedly reduced	3.2 ± 1.1%	no effect

Source: PMC8897028 (Acta Pharmaceutica Sinica. B, 2021)
